Tests used:
[1] = molecular target: Fibroblast growth factor receptor (Mus musculus, UniProt P21803+Q03142+P16092+Q61851); assay: Inhibition of mouse fibroblast growth factor receptor tyrosine kinase (FGFr); assay type: protein assay
[2] = molecular target: Platelet-derived growth factor receptor (Mus musculus, UniProt P05622+P26618); assay: Inhibition against of platelet-derived growth factor receptor (PDGFr)
[3] = molecular target: Proto-oncogene tyrosine-protein kinase Src (Mus musculus, UniProt P05480); assay: Inhibition of mouse c-Src tyrosine kinase
Proto-oncogene tyrosine-protein kinase Src, sequence (P05480 2-535 limits assumed): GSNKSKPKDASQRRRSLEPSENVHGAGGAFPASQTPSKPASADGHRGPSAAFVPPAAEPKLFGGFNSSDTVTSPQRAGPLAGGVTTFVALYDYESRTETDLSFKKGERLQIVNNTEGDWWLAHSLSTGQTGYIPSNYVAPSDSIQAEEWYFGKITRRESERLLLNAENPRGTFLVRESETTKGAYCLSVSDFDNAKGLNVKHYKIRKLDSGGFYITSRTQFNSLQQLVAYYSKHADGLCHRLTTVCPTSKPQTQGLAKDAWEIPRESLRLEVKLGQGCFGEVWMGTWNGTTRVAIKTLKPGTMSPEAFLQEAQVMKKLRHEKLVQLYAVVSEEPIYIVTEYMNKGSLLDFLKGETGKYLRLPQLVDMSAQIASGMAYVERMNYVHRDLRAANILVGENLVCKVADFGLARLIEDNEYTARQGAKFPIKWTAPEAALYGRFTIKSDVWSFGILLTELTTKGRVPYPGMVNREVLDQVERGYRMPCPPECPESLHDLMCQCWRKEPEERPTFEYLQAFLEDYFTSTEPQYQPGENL

[4] = molecular target: T1, Platelet-derived growth factor receptor (PDGFr) (Rattus norvegicus, UniProt P20786+Q05030); assay: Inhibition of PDGF-stimulated Platelet-derived growth factor receptor autophosphorylation in C6 rat glioma cells after 2 hr; assay type: cell-based
[5] = Compound was tested for maximum observed concentration in three male Wistar rats at a single 5 mg/kg oral gavage dose; assay type: ADME, organism-based; set-up: dose 5 mg/kg, route oral; details: rat, in vivo
How it was run: (§1)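 Single 5 mg/kg oral gavage dose given to three male Wistar rats, in 17% PEG 400/83% methylcellulose (0.5%). Heparinized plasma was taken by jugular vein cannula from 0 to 48 h; lower limit of quantitation was 10 ng/mL. Noncompartmental analysis: t1/2 = 0.693/λz (log-linear terminal regression); AUC by trapezoidal rule, extrapolated to infinity.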

[6] = Compound was tested for time to reach Cmax in three male Wistar rats at a single 5 mg/kg oral gavage dose.; assay type: ADME, organism-based; set-up: dose 5 mg/kg, route oral; details: rat, in vivo; how it was run: as §1
C6 [7] = assay: C6 glioma 3-day proliferation followed by soft agar growth without treatment; assay type: functional, cell-based; details: Rattus norvegicus, C6, 72 h
How it was run: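 C6 rat glioma cells exposed to a range of compound concentrations for 3 days in culture, then cloned in soft agar with drug removed. IC50 derived.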

Rattus norvegicus [8] = assay: Compound was tested for area under concentration -time curve from time 0 to time infinity in three male Wistar rats at a single 5 mg/kg oral gavage dose.; assay type: ADME, organism-based; set-up: dose 5 mg/kg, route oral; details: in vivo; how it was run: as §1
C6 [9] = assay: C6 glioma 3-day proliferation followed by soft agar growth with continuous treatment; assay type: functional, cell-based; details: Rattus norvegicus, C6, 72 h
How it was run: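 C6 rat glioma cells exposed to a range of compound concentrations for 3 days in culture, then cloned in soft agar with drug kept present throughout colony growth. IC50 derived.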

C6 [10] = assay: Inhibition of rat C6 glioma cell proliferation in sulforhodamine B assay; assay type: functional, cell-based
How it was run: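 C6 rat glioma cells cultured 4 days with a range of compound concentrations; growth read by sulforhodamine B staining, giving IC50.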

[11] = Compound was tested for apparent terminal phase elimination half life in three male Wistar rats at a single 5 mg/kg oral gavage dose; assay type: ADME, organism-based; set-up: dose 5 mg/kg, route oral; details: rat, in vivo; how it was run: as §1
Rattus norvegicus [12] = assay: Compound was tested for area under concentration -time curve from time 0 to time of last detectable concentration in three male Wistar rats at a single 5 mg/kg oral gavage dose; assay type: ADME, organism-based; set-up: dose 5 mg/kg, route oral; details: in vivo; how it was run: as §1
[13] = molecular target: T1, Platelet-derived growth factor receptor (PDGFr); assay: Inhibition of PDGF-stimulated Platelet-derived growth factor receptor autophosphorylation in rat aortic vascular smooth muscle cells (RAVSMCs) after 2 hr
Mus musculus [14] = assay: Ratio of treated/control PDGF-transfected cell tumor mass at 20 mg/kg peroral dose, days 1-15 administration; assay type: functional; details: route oral
How it was run: (§2)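 Nude mouse sc axillary tumor-fragment xenografts implanted on day 0 (6-8 treated, 12 controls), with oral dosing on the stated schedule. T/C = median treated tumor mass / median control tumor mass × 100%, on the last therapy day.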

DU-145 [15] = assay: Weight change after 48 mg/kg peroral dose, days 16-20,23-27,30-34 treatment of DU-145 cell tumor
Mus musculus [16] = assay: Delay between treated (T) and control (C) PDGF-transfected cell tumors reaching 750 mg at 20 mg/kg peroral dose, days 1-15 administration; assay type: functional; details: route oral
How it was run: (§3)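 Nude mice (18-22 g), randomized, implanted sc in the right axilla on day 0 with tumor fragments maintained by serial passage in nude mice. Tumors were C6 rat glioma, NIH 3T3 transfected with human PDGF ββ, or DU-145 prostate. At least 6 mice per group, 12 controls. Oral dosing by average cage weight on the stated days.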

DU-145 [17] = assay: Ratio of treated/control DU-145 cell tumor mass at 48 mg/kg peroral dose, days 16-20, 23-27, 30-34 administration; assay type: functional; details: route oral; how it was run: as §2
C6 [18] = assay: Net reduction in C6 glioma cell tumor burden after 40 mg/kg peroral dose, days 1-15 administration; assay type: functional; details: route oral
How it was run: (§4)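 Tumor lines (C6 rat glioma; NIH 3T3 fibroblasts transfected with human PDGF-ββ; DU-145 prostatic adenocarcinoma) were kept by serial passage in nude mice. Randomized nude mice weighing 18-22 g received sc tumor fragments in the right axilla on day 0, with at least 6 per treated group and 12 controls. Oral dosing was based on average cage weight. Net cell kill is given as log10.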

DU-145 [19] = assay: Delay between treated (T) and control (C) DU-145 cell tumors reaching 750 mg at 48 mg/kg peroral dose, days 16-20,23-27,30-34 administration; assay type: functional; details: route oral; how it was run: as §3
Mus musculus [20] = assay: Net reduction in PDGF-transfected cell tumor burden after 20 mg/kg peroral dose, days 1-15 administration; assay type: functional; details: route oral; how it was run: as §4
Rattus norvegicus [21] = assay: Compound was tested for area under concentration -time curve from time 0 to time infinity in three male Wistar rats at a single 5 mg/kg oral gavage dose; assay type: ADME, organism-based; set-up: dose 5 mg/kg, route oral; details: in vivo; how it was run: as §1
DU-145 [22] = assay: Net reduction in DU-145 cell tumor burden after 48 mg/kg peroral dose, days 16-20,23-27,30-34 administration; assay type: functional; details: route oral; how it was run: as §4
C6 [23] = assay: Ratio of treated/control C6 glioma cell tumor mass at 40 mg/kg peroral dose, days 1-15 administration; assay type: functional; details: route oral; how it was run: as §2
C6 [24] = assay: Weight change after 40 mg/kg peroral dose, days 1-15 treatment of C6 glioma cell tumor; assay type: functional; details: route oral; how it was run: as §3
Mus musculus [25] = assay: Weight change after 20 mg/kg peroral dose, days 1-15 treatment of PDGF-transfected cell tumor; assay type: functional, organism-based; set-up: dose 20 mg/kg; how it was run: as §3
C6 [26] = assay: Delay between treated (T) and control (C) C6 glioma cell tumors reaching 750 mg at 40 mg/kg peroral dose, days 1-15 administration; assay type: functional; details: route oral; how it was run: as §3

Cn1c(=O)c(-c2ccsc2)cc2cnc(N)nc21
IC50 [1]: > 50000 nM
IC50 [2]: 24400 nM
IC50 [3]: > 50000 nM

CCCn1c(=O)c(-c2c(Cl)cccc2Cl)cc2cnc(N)nc21
IC50 [1]: 510 nM
IC50 [2]: 1200 nM
IC50 [3]: 630 nM

CNc1ncc2cc(-c3ccsc3)c(=O)n(C)c2n1
IC50 [1]: > 50000 nM
IC50 [2]: > 50000 nM
IC50 [3]: > 50000 nM

Cn1c(=O)c(-c2cccs2)cc2cnc(Nc3ccccc3)nc21
IC50 [1]: > 50000 nM
IC50 [2]: 950 nM
IC50 [3]: > 50000 nM

CCn1c(=O)c(-c2ccsc2)cc2cnc(Nc3ccccc3)nc21
IC50 [4]: > 25 nM
IC50 [1]: > 50000 nM
IC50 [2]: 410 nM
IC50 [3]: 41000 nM

CCN(CC)CCOc1ccc(Nc2ncc3cc(-c4ccccc4)c(=O)n(C)c3n2)cc1
IC50 [1]: 350 nM
IC50 [2]: 42 nM
IC50 [3]: 140 nM

CCn1c(=O)c(-c2ccccc2)cc2cnc(Nc3ccncc3)nc21
IC50 [4]: 58 nM
Cmax [5]: 730 ng/mL
Tmax [6]: 1.5 h
IC50 (C6 [7]): 13200 nM
AUC (Rattus norvegicus [8]): 5240 ng·h/mL
IC50 (C6 [9]): 4900 nM
IC50 [1]: 1100 nM
IC50 (C6 [10]): 7200 nM
half-life [11]: 3.72 h
IC50 [2]: 74 nM
AUC (Rattus norvegicus [12]): 4760 ng·h/mL
IC50 [3]: 410 nM

Nc1ncc2cc(-c3c(Cl)cccc3Cl)c(=O)n(CCCOCc3ccccc3)c2n1
IC50 [1]: 3200 nM
IC50 [2]: 6800 nM
IC50 [3]: 1400 nM

CCn1c(=O)c(-c2ccccc2)cc2cnc(Nc3ccccc3)nc21
IC50 [4]: > 25 nM
IC50 [13]: 4.6 nM
IC50 [1]: 1500 nM
IC50 [2]: 180 nM
IC50 [3]: 1800 nM

CCN(CC)CCOc1ccc(Nc2ncc3cc(-c4ccccc4)c(=O)n(CC)c3n2)cc1
IC50 [4]: 3 nM
T/C (Mus musculus [14]): 1%
Cmax [5]: 78.3 ng/mL
Tmax [6]: 2.67 h
Weight change (DU-145 [15]): Weight gain
IC50 (C6 [7]): 150 nM
T-C (Mus musculus [16]): 6.9 days
T/C (DU-145 [17]): 40%
Net log cell kill (C6 [18]): -0.3
IC50 (C6 [9]): 120 nM
T-C (DU-145 [19]): 11.4 days
IC50 [1]: 88 nM
Net log cell kill (Mus musculus [20]): -1.2
IC50 (C6 [10]): 1200 nM
AUC (Rattus norvegicus [21]): 828 ng·h/mL
Net log cell kill (DU-145 [22]): -0.4
half-life [11]: 6.65 h
IC50 [2]: 31 nM
T/C (C6 [23]): 0%
AUC (Rattus norvegicus [12]): 525 ng·h/mL
IC50 [3]: 31 nM
Weight change (C6 [24]): -0.7 g
Weight change (Mus musculus [25]): Weight gain
T-C (C6 [26]): 9.6 days

Cn1c(=O)c(-c2ccc(-c3ccccc3)cc2)cc2cnc(Nc3ccccc3)nc21
IC50 [1]: > 50000 nM
IC50 [2]: > 50000 nM
IC50 [3]: > 50000 nM

Cn1c(=O)c(-c2ccccc2)cc2cnc(Nc3ccccc3)nc21
IC50 [1]: 5000 nM
IC50 [2]: 290 nM
IC50 [3]: 2400 nM

COC(=O)Cn1c(=O)c(-c2c(Cl)cccc2Cl)cc2cnc(N)nc21
IC50 [1]: 1700 nM
IC50 [2]: 5000 nM
IC50 [3]: 340 nM

CCN(CC)CCOc1ccc(Nc2ncc3cc(-c4ccsc4)c(=O)n(C)c3n2)cc1
IC50 [13]: 54 nM
IC50 [1]: 2900 nM
IC50 [2]: 54 nM
IC50 [3]: 210 nM

Nc1ncc2cc(-c3c(Cl)cccc3Cl)c(=O)n(CCCO)c2n1
IC50 [1]: 370 nM
IC50 [2]: 1100 nM
IC50 [3]: 180 nM

CC(C)(C)OC(=O)Cn1c(=O)c(-c2c(Cl)cccc2Cl)cc2cnc(N)nc21
IC50 [1]: 1700 nM
IC50 [2]: 7200 nM
IC50 [3]: 560 nM

CC(C)Cn1c(=O)c(-c2c(Cl)cccc2Cl)cc2cnc(N)nc21
IC50 [1]: 500 nM
IC50 [2]: 1600 nM
IC50 [3]: 890 nM

CCn1c(=O)c(-c2c(Cl)cccc2Cl)cc2cnc(N)nc21
IC50 [2]: 980 nM
IC50 [3]: 160 nM

Cn1c(=O)c(-c2ccccc2)cc2cnc(Nc3ccncc3)nc21
IC50 [1]: 4700 nM
IC50 [2]: 320 nM
IC50 [3]: 470 nM

Nc1ncc2cc(-c3c(Cl)cccc3Cl)c(=O)n(Cc3ccccc3)c2n1
IC50 [1]: 1400 nM
IC50 [2]: 4200 nM
IC50 [3]: 160 nM

Cn1c(=O)c(-c2ccsc2)cc2cnc(Nc3ccncc3)nc21
IC50 [1]: 22600 nM
IC50 [2]: 480 nM
IC50 [3]: 1700 nM

Nc1ncc2cc(-c3c(Cl)cccc3Cl)c(=O)n(Cc3ccncc3)c2n1
IC50 [2]: 1200 nM
IC50 [3]: 630 nM

CCN(CC)CCOc1ccc(Nc2ncc3cc(-c4c(Cl)cccc4Cl)c(=O)n(CC)c3n2)cc1
IC50 [1]: 30 nM
IC50 [2]: 150 nM
IC50 [3]: 17 nM

CCCCn1c(=O)c(-c2c(Cl)cccc2Cl)cc2cnc(N)nc21
IC50 [1]: 580 nM
IC50 [2]: 1200 nM
IC50 [3]: 330 nM

Cn1c(=O)c(-c2c(Cl)cccc2Cl)cc2cnc(N)nc21
IC50 [1]: 1300 nM
IC50 [2]: 3800 nM
IC50 [3]: 260 nM

CN(C)CCCn1c(=O)c(-c2c(Cl)cccc2Cl)cc2cnc(N)nc21
IC50 [1]: 880 nM
IC50 [2]: 1800 nM
IC50 [3]: 50 nM

Cn1c(=O)c(-c2ccsc2)cc2cnc(Nc3ccccc3)nc21
IC50 [1]: > 50000 nM
IC50 [2]: 800 nM
IC50 [3]: 8100 nM

Nc1ncc2cc(-c3c(Cl)cccc3Cl)c(=O)n(CC(=O)O)c2n1
IC50 [1]: 7900 nM
IC50 [2]: > 50000 nM
IC50 [3]: > 50000 nM

Source: ChEMBL document CHEMBL1131615, “Synthesis and tyrosine kinase inhibitory activity of a series of 2-amino-8H-pyrido[2,3-d]pyrimidines: identification of potent, selective platelet-derived growth factor receptor tyrosine kinase inhibitors” (J Med Chem, 1998)
